APOBEC3A inh: APOBEC3A ssDNA deaminase inhibitors, primary screen, selectivity assay for APOBEC3G inhibitor project, biochemical, FAM/TAMRA oligo cleavage fluorescence. inhibition, % at 20 µM. AID 493011, 2011. DNA dC->dU-editing enzyme APOBEC-3A (Homo sapiens), P31941. hit rate 0.41% among 330,000. recombinant A3A, FAM/TAMRA ssDNA deamination fluorescence;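 active means at least 40% inhibition at 20 µM here, with at most 30% in a related deaminase screen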;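 further: plate controls were A3A with DMSO for no effect and wells lacking A3A enzyme for full effect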
Target sequence (P31941 whole entry, looked up): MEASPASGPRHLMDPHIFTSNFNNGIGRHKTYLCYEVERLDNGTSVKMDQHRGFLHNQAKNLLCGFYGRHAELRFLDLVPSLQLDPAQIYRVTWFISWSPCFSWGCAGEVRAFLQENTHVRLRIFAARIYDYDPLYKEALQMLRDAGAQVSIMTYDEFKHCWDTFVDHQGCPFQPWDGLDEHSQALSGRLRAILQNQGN
A3G deaminase: APOBEC3G DNA deaminase inhibitors, primary screen, biochemical, fluorescence, single-stranded DNA substrate, uHTS | DNA dC->dU-editing enzyme APOBEC-3G (Homo sapiens), Q9HC16 | recombinant A3G, ssDNA deamination FAM/TAMRA fluorescence | inhibition, % at 20 µM | hit rate 0.28% among 330,000 | AID 493012, 2011;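 active means inhibition of at least 40% at 20 µM, with no more than 30% in the related APOBEC3A deaminase screen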;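 further: plate controls were DMSO wells with A3G for no effect and wells lacking A3G enzyme for full effect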
AHR act: AHR activators, primary screen, cell-based, luminescence, luciferase reporter, human | AHR-responsive luciferase reporter cells | activation, % at 5 µM | hit rate 2.5% among 320,000; in the data active means activation above about 47%;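 further: 0% = vehicle wells and 100% = reference agonist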
UCH37 inh: inhibitors of human UCH37 deubiquitinase, primary screen, biochemical, Ub-AMC cleavage, fluorescence. inhibition, % (concentration not given with the values). purified proteasome/UCH37. Ubiquitin carboxyl-terminal hydrolase isozyme L5 (Homo sapiens), Q9Y5K5. AID 588478, 2011. hit rate 0.33% among 330,000;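 active means mean inhibition over replicate wells above about 20%, limit read from the data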;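 further: 0% = compound-free wells with enzyme and 100% = wells lacking proteasome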
Target sequence (Q9Y5K5 whole entry, looked up): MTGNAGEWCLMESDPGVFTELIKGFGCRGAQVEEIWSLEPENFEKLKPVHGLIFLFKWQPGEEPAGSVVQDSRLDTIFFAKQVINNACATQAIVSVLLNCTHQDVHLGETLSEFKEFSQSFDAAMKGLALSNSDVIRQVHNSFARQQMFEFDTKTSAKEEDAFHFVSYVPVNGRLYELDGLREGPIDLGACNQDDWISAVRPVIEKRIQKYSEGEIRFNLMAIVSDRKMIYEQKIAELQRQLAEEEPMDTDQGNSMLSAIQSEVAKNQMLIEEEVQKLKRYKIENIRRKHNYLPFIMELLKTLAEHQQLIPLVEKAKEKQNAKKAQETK
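Reagent: Ub-AMC substrate; assay system: Proteasome-associated human UCH37 deubiquitinase; controls: no-proteasome and no-compound wells; read-out: % inhibition of Ub-AMC cleavage fluorescence; timing: 30 min preincubation with enzyme, 25 min cleavage at room temperature; signal: AMC fluorescence from Ub-AMC cleavage, excitation 355 nm, emission 460 nm; buffer or medium: Tris-HCl pH 7.4 plus ovalbumin, ATP-MgCl2, DTT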
Arrestin-AP2 inh: inhibitors of beta-arrestin/AP2 binding, primary screen, biochemical, GPCR trafficking, flow cytometry; FITC-arrestin peptide / GST-AP2 beads; AP2 beta2 appendage carries R879A mutation; hit rate 0.31% among 340,000; inhibition, % at 10 µM; beta-arrestin 1 C-terminal peptide binding to AP2 beta2-adaptin appendage (human); AID 504490, 2011;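 active means inhibition above a set limit, near 3 SD of compounds lacking own fluorescence, cut at about 54% in these data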;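 further: plate controls were DMSO wells for no effect and 5 µM unlabelled arrestin peptide for full effect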
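Measured by: flow cytometry, FL1 (488/535 nm); Material: AP2 appendage R879A on GSH beads; Evaluation: percent response; Timing: pre-incubation 12 min, peptide binding 1 h, room temperature; Also added: 50 nM FITC-arrestin peptide; Medium: PBS with 0.05% Tween 20 and 0.1% BSA.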
PolyA inh: polyadenylation inhibitors in yeast reporter cells, primary screen, luminescence, S. cerevisiae; S. cerevisiae SKY197-pL101 polyadenylation reporter, beta-gal luminescence; efflux-impaired pdr1/pdr3 knockout yeast; score 100 = 6 SD above DMSO; hit rate 0.02% among 300,000; activity score, % at 12 µM;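 active means lowest replicate activity score at least 50, where 100 means six control SD above control mean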;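 further: yeast exposed to compound for 9 h at 30 °C; higher score means more reporter readthrough which indicates perturbed polyadenylation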
Numbers without * were called inactive; . = no result shown. Compounds with a hit are over-represented: about 3.4% of the library has one in this group of screens.

SMILES	APOBEC3A inh	A3G deaminase	AHR act	UCH37 inh	Arrestin-AP2 inh	PolyA inh
C/C(=N\Nc1nc(N)cc(Cl)n1)c1cccc(N)c1	-1	0	65*	.	21	-9
COc1ccc(-c2nc3c4ccccc4ccn3c2CN2CCOCC2)cc1OC	1	-4	58*	-46	16	-12
C/C(C=NNC(=O)Cc1cccn1C)=C/c1ccco1	.	.	.	10	.	.
Cc1cc(C(=O)NN=Cc2ccc(C)s2)n[nH]1	.	.	.	7	.	.
COc1ccc2nc(NC(=O)c3ccco3)sc2c1	-4	-6	-6	-38	31	-20
Cc1ccc(-c2nc3cccnc3s2)cc1NS(=O)(=O)c1cccs1	2	-3	59*	-19	1	-5
O=C(N/N=C/c1c(Cl)cccc1Cl)c1ccccc1F	3	6	60*	.	-7	-18
Cc1ccc(CN2CCN(N=Cc3ccc(C(F)(F)F)cc3)CC2)cc1	.	.	.	3	.	.
O=C(O)CSc1cc(NS(=O)(=O)c2ccc(Cl)cc2)c2ccccc2c1O	.	.	50*	.	6	-8
Brc1ccc(C2=CC(c3ccco3)n3nnnc3N2)cc1 (configuration not stated)	-6	-15	52*	-1	33	13
NCCCNC(=O)c1ccc(C=NO)nc1	.	.	.	3	.	.
Brc1cnc2nc(SC/C=C/c3ccccc3)[nH]c2c1	-6	-11	3	2	38	-3
C=CCNc1ncnc2c1[nH]c1ccccc12	-1	-3	28	-6	1	12
CCOc1cc(C=NNC(=O)Cc2ccc(C(F)(F)F)cc2[N+](=O)[O-])ccc1O	.	.	.	7	.	.
CC1=C(C#N)c2nc(N)c(C#N)c(C)c2/C1=C\c1ccc(-c2ccccc2C(=O)O)o1	.	.	.	22*	-13	-30
O=C1NC(N2CCOCC2)=N/C1=C/c1ccc2c(c1)OCO2	-1	-12	54*	5	-14	-3
COc1ccc2nc(C)cc(SCC(=O)NN=Cc3ccccc3)c2c1	.	.	.	0	.	.
COc1ccc2nc(C)cc(SCC(=O)NN=Cc3ccc(O)c(O)c3)c2c1	.	.	.	4	.	.
CN(C)c1ccc(N=Nc2ccccc2Br)cc1	0	-1	53*	3	8	-36
c1ccc2c(c1)ncn2Cc1nnc2sc(-c3ccncc3)nn12	5	34	2	2	-8	4
CCOC(=O)C=c1sc(=Cc2sccc2C)c(=O)n1CC(=O)NCc1ccc(C)cc1	.	.	.	-13	.	.
Cc1cccc(NC(=O)c2ccc3c(c2)OCCO3)n1	-1	-4	10	4	-6	-1
CCOc1ccccc1NC(=O)c1cccc(NC(=O)C2CCCC2)c1	-3	10	60*	0	-14	3
COc1ccc(CNC(=O)Cn2ncn3c(cc4ccccc43)c2=O)cc1	2	-8	3	-12	25	29
Cc1cc(C)cc(NC2=NC3(CCCCC3)N=C(N)N2)c1	-5	-9	56*	2	-2	1
SMILES	APOBEC3A inh	A3G deaminase	AHR act	UCH37 inh	Arrestin-AP2 inh	PolyA inh
CN(C)c1cc(N/N=C/c2ccccc2C(F)(F)F)nc(N(C)C)n1	6	-3	55*	.	39	-1
O=C(CN1CC(=O)Oc2ccccc21)OCC(=O)c1cccc(Br)c1	-6	-6	10	1	58*	2
CNC(=S)N(Cc1ccco1)Cc1cc2cc3c(cc2[nH]c1=O)OCCO3	1	-5	37	.	-2	15
COc1ccccc1Nc1cc2cc(Br)ccc2c(=O)[nH]1	9	-1	19	21*	8	-4
Nc1ccccc1O	0	1	74*	3	.	.
COc1ccc2c(C)cc(N3CCOCC3)nc2c1	2	2	5	-42	-4	-13
O=C(CNS(=O)(=O)c1ccccc1)NN=Cc1ccncc1	.	.	.	3	.	.
Oc1[nH]c2ccc(Br)cc2c1N=NC(=S)Nc1ccc(F)cc1	1	-3	75*	2	1	-9
O=Cc1c(NCc2ccco2)nc2ccccn2c1=O	3	-8	3	4	1	-10
CC1CCN(Cc2c(C(=O)NN=Cc3cccc(Cl)c3)nnn2-c2nonc2N)CC1	.	.	.	4	.	.
O=C(CC=NOCc1c(Cl)cccc1Cl)c1cnc(-c2ccccc2)s1	.	.	.	1	.	.
COc1ccc(C=NNC(=O)c2ccoc2C)cc1O	.	.	.	4	.	.
COc1ccccc1NC(=O)C1=C(C)NC(=O)NC1c1ccccc1[N+](=O)[O-] (configuration not stated)	-4	-15	71*	1	-4	14
CCC(=O)N1c2ccc(C)cc2C2=NNC(=S)NC21O (configuration not stated)	-2	-1	62*	.	5	-15
NC(=NOC(=O)C1CCCCC1)c1cccc([N+](=O)[O-])c1	.	.	.	1	.	.
Cc1c(/C=N\NC(=O)c2c[nH]c3ccccc23)cnn1C	0	-5	76*	.	12	-5
COc1ccc(C(=O)c2coc3ccc(OC(C)=O)cc23)cc1	0	-2	-1	2	13	-12
O=c1[nH]c2ccccc2nc1/C=C(\O)c1cccs1	-7	-16	48*	.	-2	0
COC(=O)c1cc(OC)c(OC)cc1NCC(=O)Nc1ccc(OC)c(OC)c1	2	-2	72*	-7	.	2
CCOc1ccc2ccccc2c1C=NNC(=O)c1cc(C)[nH]n1	.	.	.	-1	.	.
CC(C)C(=O)NNc1ccccc1	-3	-6	-3	1	11	7
O=C1c2ccccc2C(=O)C1c1ccnc2ccccc12	3	-4	62*	4	22	-19
O=C(Nc1ccncc1)Nc1cccc(F)c1	1	-10	.	0	33	7
